Reference: ChEMBL document CHEMBL1154863 (J Nat Prod, 2010)

Key:
[1] = system: Mus musculus; assay: Effect on locomotory activity in sc dosed mouse assessed as change in spontaneous activity after 5 mins by photocell interruption readings; assay type: functional
Method in brief: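 Mice placed in photocell activity cages 5 min after s.c. saline or analogue. Beam interruptions recorded over the next 10 min and expressed as photocell interruption counts.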

[2] = target: Neuronal acetylcholine receptor; alpha4/beta2 (Rattus norvegicus, UniProt P09483+P12390); assay: Displacement of [3H]epibatidine from alpha4beta2 nAChR in rat cerebral cortex after 4 hrs by scintillation counting; assay type: tissue-based
Method in brief: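 Rat cerebral cortex homogenate (3 mg wet weight, washed three times) in 50 mM Tris pH 7.4 with NaCl, KCl, CaCl2, MgCl2. 4 h at room temperature. Filtration onto polyethylenimine-soaked GF/B, scintillation counting. Ki from IC50 by Cheng-Prusoff.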

[3] = system: Mus musculus; assay: Inhibition of nicotine-induced antinociception in mouse assessed as reaction time taken to jump or lick paw at 100 ug/kg after 5 mins by hot plate test; assay type: functional
[4] = target: Neuronal acetylcholine receptor subunit alpha-7 (Rattus norvegicus, UniProt Q05941); assay: Displacement of [3H]iodo-MLA from alpha7 nAChR in rat cerebral cortex after 2 hrs by scintillation counting; assay type: tissue-based
Method in brief: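 Washed rat cerebral cortex homogenate (3 mg wet weight) in Tris pH 7.4 buffer with salts. 2 h on ice. Nonspecific binding defined with 300 µM (−)-nicotine. Filtered onto BSA-soaked GF/B, then microplate scintillation counting.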

[5] = system: Mus musculus; assay: Effect on rectal body temperature in sc dosed mouse assessed as change in temperature after 30 mins by inducible hypothermia test; assay type: functional; conditions: 0.5 h
Method in brief: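 Rectal temperature measured in mice with a thermistor probe inserted 24 mm, read before and 30 min after s.c. saline or analogue. Change from pre-treatment value calculated for each mouse.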

[6] = system: Mus musculus; assay: Antinociceptive activity in sc dosed mouse assessed as reaction time taken to jump or lick paw after 5 mins by hot plate test; assay type: functional
Method in brief: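 Mice placed in a glass cylinder on a 55.0 °C hot plate. Two control latencies taken at least 10 min apart; normal latency 8–12 s. Jump or paw lick scored. Tested 5 min after s.c. injection, eight mice per dose. %MPE calculated against a 40 s maximum.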

[7] = system: Mus musculus; assay: Antinociceptive activity in sc dosed mouse after 5 mins by tail flick test; assay type: functional; conditions: Mus musculus, Tail, sc, 5 min; read-out: ED50
Method in brief: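 Mice, tail-flick by the D'Amour–Smith method. Baseline latency 2–4 s, 10 s cutoff. Tested 5 min after s.c. injection. Response expressed as %MPE = (test−control)/(10−control)×100. 8–12 mice per dose, at least four doses per dose-response curve.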

[8] = system: Mus musculus; assay: Inhibition of nicotine-induced antinociception in sc dosed mouse assessed as tail withdrawal latency after 5 mins by tail flick test; assay type: functional
[9] = system: Mus musculus; assay: Inhibition of nicotine-induced antinociception in sc dosed mouse assessed as reaction time taken to jump or lick paw after 5 mins by hot plate test; assay type: functional
[10] = species: Rattus norvegicus; assay: Selectivity ratio of Ki for rat alpha7 nAChR to Ki for rat alpha4beta2 nAChR
[11] = system: Mus musculus; assay: Inhibition of nicotine-induced antinociception in mouse assessed as reaction time taken to jump or lick paw at 200 ug/kg after 5 mins by hot plate test; assay type: functional

Neuronal acetylcholine receptor subunit alpha-7, sequence (Q05941 whole entry): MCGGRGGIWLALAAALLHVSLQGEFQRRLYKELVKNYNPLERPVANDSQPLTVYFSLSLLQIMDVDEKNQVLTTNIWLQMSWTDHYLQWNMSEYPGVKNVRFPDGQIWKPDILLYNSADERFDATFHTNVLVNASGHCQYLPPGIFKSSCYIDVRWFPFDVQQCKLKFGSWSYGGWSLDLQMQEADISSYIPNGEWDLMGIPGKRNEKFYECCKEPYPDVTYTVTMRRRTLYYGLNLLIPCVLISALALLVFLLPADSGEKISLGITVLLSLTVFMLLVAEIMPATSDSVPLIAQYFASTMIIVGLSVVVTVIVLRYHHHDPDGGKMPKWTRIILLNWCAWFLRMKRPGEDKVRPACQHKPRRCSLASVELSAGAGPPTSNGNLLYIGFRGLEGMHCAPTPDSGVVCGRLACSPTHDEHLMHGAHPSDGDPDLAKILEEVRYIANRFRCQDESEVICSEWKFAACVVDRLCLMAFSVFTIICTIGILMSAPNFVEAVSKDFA
Neuronal acetylcholine receptor; alpha4/beta2, sequence (P09483 whole entry): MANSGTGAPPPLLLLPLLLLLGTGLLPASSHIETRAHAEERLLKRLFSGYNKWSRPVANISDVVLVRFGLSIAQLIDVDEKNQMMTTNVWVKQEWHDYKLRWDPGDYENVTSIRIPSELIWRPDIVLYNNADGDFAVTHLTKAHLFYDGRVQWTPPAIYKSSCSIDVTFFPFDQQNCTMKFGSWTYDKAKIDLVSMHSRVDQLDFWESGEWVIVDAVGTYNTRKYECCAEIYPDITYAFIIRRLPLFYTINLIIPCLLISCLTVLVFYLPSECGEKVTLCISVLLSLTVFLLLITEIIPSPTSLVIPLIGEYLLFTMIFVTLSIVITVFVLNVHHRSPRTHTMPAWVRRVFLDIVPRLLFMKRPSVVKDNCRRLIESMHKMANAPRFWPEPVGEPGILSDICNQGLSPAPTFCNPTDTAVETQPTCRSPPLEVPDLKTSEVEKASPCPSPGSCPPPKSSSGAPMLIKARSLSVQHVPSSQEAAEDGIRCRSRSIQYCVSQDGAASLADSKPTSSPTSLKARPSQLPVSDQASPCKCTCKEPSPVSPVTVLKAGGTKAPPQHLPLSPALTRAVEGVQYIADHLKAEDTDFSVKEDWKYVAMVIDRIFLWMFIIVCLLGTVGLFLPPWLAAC
Neuronal acetylcholine receptor; alpha4/beta2, sequence (P12390 whole entry): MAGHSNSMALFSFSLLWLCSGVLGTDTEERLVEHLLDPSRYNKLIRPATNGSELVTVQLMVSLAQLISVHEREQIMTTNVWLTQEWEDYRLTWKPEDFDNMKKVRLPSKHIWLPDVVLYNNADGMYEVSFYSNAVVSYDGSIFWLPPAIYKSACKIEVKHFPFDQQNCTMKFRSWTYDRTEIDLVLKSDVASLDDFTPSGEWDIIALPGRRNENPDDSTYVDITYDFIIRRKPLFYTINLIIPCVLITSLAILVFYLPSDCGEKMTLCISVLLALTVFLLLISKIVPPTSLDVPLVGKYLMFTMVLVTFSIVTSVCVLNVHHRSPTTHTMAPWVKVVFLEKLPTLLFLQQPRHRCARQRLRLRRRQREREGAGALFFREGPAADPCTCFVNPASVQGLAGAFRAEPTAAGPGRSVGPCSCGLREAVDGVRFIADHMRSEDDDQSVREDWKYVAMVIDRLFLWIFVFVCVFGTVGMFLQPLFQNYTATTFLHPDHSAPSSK

Row | SMILES | ED50 [1] | Ki [2] | inhibition in vivo at 0.1 mg/kg [3] | Ki [4] | ED50 [5] | ED50 [6] | ED50 [7] | AD50 [8] | AD50 [9] | Ratio Ki [10] | inhibition in vivo at 0.2 mg/kg [11]
1 | COc1cccc(-c2cc([C@H]3C[C@@H]4CC[C@H]3N4)cnc2Cl)c1 | 0.2 mg/kg | 0.019 nM | 0% | 558 nM | 0.7 mg/kg | 0.8 mg/kg | 0.7 mg/kg | 0.029 mg/kg |  |  | 
2 | Fc1ccc(-c2cc([C@H]3C[C@@H]4CC[C@H]3N4)cnc2Cl)cc1 | 0.33 mg/kg | 0.017 nM | 30% | 309 nM | 0.33 mg/kg | 1.27 mg/kg | 2.48 mg/kg | 0.0005 mg/kg |  |  | 
3 | Nc1ccc(-c2cc([C@H]3C[C@@H]4CC[C@H]3N4)cnc2Cl)cc1 | 0.52 mg/kg | 0.034 nM | 0% | 234 nM | 1.1 mg/kg | 4.5 mg/kg | 5 mg/kg | 0.006 mg/kg |  |  | 
4 | O=[N+]([O-])c1cccc(-c2cc([C@H]3C[C@@H]4CC[C@H]3N4)cnc2Cl)c1 | 0.9 mg/kg | 0.008 nM |  | 229 nM | 1.4 mg/kg | 3.2 mg/kg | 4.6 mg/kg | 0.00025 mg/kg | 0.18 mg/kg |  | 
5 | Nc1cccc(-c2cc([C@H]3C[C@@H]4CC[C@H]3N4)cnc2Cl)c1 | 0.03 mg/kg | 0.017 nM |  | 256 nM | 0.31 mg/kg | 0.3 mg/kg | 0.34 mg/kg | 0.00014 mg/kg | 0.026 mg/kg |  | 
6 | Clc1cccc(-c2cc([C@H]3C[C@@H]4CC[C@H]3N4)cnc2Cl)c1 | 0.06 mg/kg | 0.013 nM |  | 30.5 nM | 0.38 mg/kg | 4.2 mg/kg | 3.4 mg/kg | 0.0022 mg/kg | 0.08 mg/kg | 2000 | 
7 | Fc1cccc(-c2cc([C@H]3C[C@@H]4CC[C@H]3N4)cnc2Cl)c1 | 0.07 mg/kg | 0.012 nM |  | 250 nM | 0.19 mg/kg | 0.43 mg/kg | 1 mg/kg | 0.0039 mg/kg | 0.086 mg/kg |  | 
8 | COc1ccc(-c2cc([C@H]3C[C@@H]4CC[C@H]3N4)cnc2Cl)cc1 | 0.43 mg/kg | 0.022 nM |  | 175 nM | 0.79 mg/kg | 1.1 mg/kg | 2.36 mg/kg | 0.01 mg/kg |  |  | 10%
